Values joined by “and” are separate entries in the source; they are usually repeats but may differ in a detail not shown here. Equal entries are not always repeated.
Tests used:
[1] = Formalin, ethanol and freezing effects on renal crystals; set-up: species or system rat
Method in brief: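 Fresh kidney wet-mounts with crystal rank 4–5 were flooded with 10% neutral buffered formalin and photographed repeatedly. Times were 0, 1, 2, 3 and 24 h for melamine-exposed kidney and 0, 10, 20, 30 min and 1 h for cyanuric acid-exposed kidney. Sections in 100% ethanol were checked daily for up to 6 days. Frozen tissue, either freeze–thawed or held at −70 °C, was cut into 6 μm cryosections, unstained or unfixed H&E.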

[2] = oral, female rats; ref Jacob et al., 2012; cited from earlier work
fetuses = test: Fetal data; type: in vivo, rat; details: dams, 1000 mg/kg BW/day, GD20
Method in brief: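 Dams were dosed by gavage (1000 mg/kg BW/day or 1% CMC-Na vehicle) for 10 days from GD10. At GD20 necropsy, the gravid uterus was removed whole and weighed. Each viable fetus was recorded for uterine position, sex, weight, crown-rump length and external abnormalities. Runts were defined as below 70% of the control litter average weight by gender.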

[3] = Serum triazine analysis by LC-MS/MS; type: in vivo; details: pregnant female rats, individual rat; label = dose group; LOD 0.4 μg/mL
Method in brief: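 Serum was collected from each rat after 10 daily gavages of 1000 mg/kg BW/day test compound or vehicle. Melamine and cyanuric acid were quantified by a previously published LC-MS/MS method, validated with pre-spiked serum samples at several fortification levels. Natural-log serum concentrations were compared between pregnant and non-pregnant rats by two-sided t-test (p ≤ 0.05).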

kidney = test: Kidney wet-mount analysis for renal crystals; type: in vivo, rat; details: pregnant and non-pregnant combined, wet-mount
Method in brief: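 After 10 days of gavage at 1000 mg/kg BW/day, a thin fresh renal slice spanning cortex and medulla was weighed. It was compressed between two slides with a coverslip and examined fresh by light microscopy. Crystals were ranked on a subjective 0–5 scale; some views used polarised light.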

[4] = Amniotic fluid triazine analysis by LC-MS/MS; type: in vivo, rat; details: pregnant female rats, pooled by dam; label = dose group; LOD 0.4 μg/mL
Method in brief: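 Amniotic fluid came from GD20 dams gavaged for 10 days with vehicle or 1000 mg/kg BW/day test compound. Melamine and cyanuric acid were measured by a previously published LC-MS/MS method, validated with pre-spiked amniotic fluid. Serum-to-amniotic fluid Pearson correlations were run only on rats with both samples (p ≤ 0.05).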

[5] = Body weight and organ weights standardized to body weight; type: in vivo, rat; details: for GD20 Body weight (g ± SEM) / Heart weight standardized to body weight (% ± SEM) / Left kidney weight standardized to body weight (% ± SEM) / Liver weight standardized to body weight (% ± SEM) / Right kidney weight standardized to body weight (% ± SEM) / Spleen weight standardized to body weight (% ± SEM) / Paired kidney weight standardized to body weight (% ± SEM): 1000 mg/kg BW/day; for Paired kidney weight standardized to body weight (% ± SEM): group mean, 1000 mg/kg/day
pregnant rats = test: Reproductive indices at necropsy; type: in vivo, rat
Method in brief: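 Time-pregnant rats were gavaged daily for 10 days from GD10 with 1% CMC-Na or 1000 mg/kg BW/day test compound. At necropsy the gravid uterus was removed whole and weighed, and corpora lutea, implants, and early and late deaths were recorded. Groups were compared against both control and the other triazine group.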

rats = test: Clinical observations and survival; type: in vivo, rat; details: pregnant and non-pregnant rats; 1000 mg/kg BW/day
Method in brief: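 Female rats, time-pregnant or non-pregnant, were weight-stratified and randomised from GD10. They were gavaged each morning for 10 days with 1% CMC-Na vehicle or 1000 mg/kg BW/day test compound at 1 mL/100 g (n = 11/group; pregnant high-triazine group n = 13). Observations were made at least twice on day 1, then at least daily, covering skin, fur, eyes, mucosa, autonomic/CNS signs and behaviour. Animals removed early were counted as deaths.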

kidney and bladder = test: Histopathology of kidney and bladder; type: in vivo, rat
[6] = Serum chemistry, renal function; type: in vivo, rat; details: for Blood urea nitrogen (mean ± SEM) / Creatinine (mean ± SEM) / Uric acid (mean ± SEM): serum
Method in brief: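 Serum was taken from pregnant and non-pregnant rats after 10 days of gavage with vehicle or 1000 mg/kg BW/day test compound. Samples were brought to room temperature. BUN, creatinine and uric acid were measured on a benchtop veterinary chemistry analyser. Results were compared with control and the other treated group.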

[7] = Weight gains, feed and water consumption of gavaged rats; type: in vivo, rat; details: for Total feed consumption (g ± SEM) / Total water consumption (g ± SEM): 1000 mg/kg BW/day
Method in brief: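 Rats were housed singly at 18–26 °C, 40–70% RH and 12 h light/dark, with feed and water ad libitum. They were gavaged for 10 days from GD10 with vehicle (1% CMC-Na) or 1000 mg/kg BW/day test compound. Fluid intake was measured every 3 days and feed every 7 days. For dams, adjusted gain = GD20 body weight minus gravid uterus weight and GD10 weight.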

[8] = dams, 1000 mg/kg BW/day, necropsy GD20
[9] = not pregnant rats, 1000 mg/kg BW/day
[10] = pregnant and non-pregnant pooled
[11] = pregnant rats, 1000 mg/kg BW/day

## Oc1nc(O)nc(O)n1 [CYA, cyanuric acid]
[1]; frozen kidney tissue, CYA stable if held at −70 °C
  Stability of crystals to freeze–thaw cycles: dissolved
[1]; kidney wet-mount sections
  Time at which almost all crystals were gone in formalin: 30 min
[2]
  Area under the curve (AUC): 1375 ng·h/mL
  Half-life: 59.4 min
fetuses
  Average crown rump length (mean cm ± SEM): 4.10 ± 0.02 cm
  Average fetal body weight (g ± SEM): 4.06 ± 0.05 g
  Litter size (mean ± SEM): 13.2 ± 0.6
[3]
  MEL concentration, Serum: <LOD
kidney; MEL n = 24, CYA n = 22
  Treated rats that developed renal crystals (percent): 18%
kidney; MEL of 24, CYA of 22
  Number of treated rats that developed renal crystals: 4
[4]
  MEL concentration, Amniotic Fluid: <LOD
[5]; not pregnant rats
  GD20 Body weight (g ± SEM): 234.3 ± 4.5 g
  Heart weight standardized to body weight (% ± SEM): 0.38 ± 0.01%
  Left kidney weight standardized to body weight (% ± SEM): 0.43 ± 0.02%
  Liver weight standardized to body weight (% ± SEM): 3.48 ± 0.07 %
  Right kidney weight standardized to body weight (% ± SEM): 0.45 ± 0.03%
  Spleen weight standardized to body weight (% ± SEM): 0.23 ± 0.02%
  Paired kidney weight standardized to body weight (% ± SEM): 0.88% and 0.88 ± 0.05%
[5]; pregnant rats
  GD20 Body weight (g ± SEM): 351.3 ± 6.1 g
  Heart weight standardized to body weight (% ± SEM): 0.30 ± 0.01%
  Left kidney weight standardized to body weight (% ± SEM): 0.28 ± 0.02%
  Liver weight standardized to body weight (% ± SEM): 3.58 ± 0.09%
  Right kidney weight standardized to body weight (% ± SEM): 0.30 ± 0.01%
  Spleen weight standardized to body weight (% ± SEM): 0.17 ± 0.01%
  Paired kidney weight standardized to body weight (% ± SEM): 0.58% and 0.58 ± 0.03%
[5]; two non-pregnant rats with crystals, both the same value
  Standardized paired kidney weight of individual rats with renal crystals: 1.22%
[5]; two pregnant rats with crystals
  Standardized paired kidney weight of individual rats with renal crystals: 0.74% and 0.77%
Pregnant rats; 1000 mg/kg BW/day
  Effect on reproductive indices compared with controls: did not appear to have an effect
Pregnant rats; dams, 1000 mg/kg BW/day gavage GD10-20, necropsy GD20
  No. corpea lutea (mean ± SEM): 15.1 ± 0.5
Pregnant rats; [8]
  Early and late deaths (mean% of implants ± SEM): 3.4 ± 1.6 % of implants
  Early deaths (mean% of implants ± SEM): 1.3 ± 0.9 % of implants
  Implant efficiency (mean% ± SEM): 90.7 ± 3.0%
  Late deaths (mean% of implants ± SEM): 2.0 ± 1.6 % of implants
  No. fetuses alive (mean ± SEM): 13.2 ± 0.6
  No. implants (mean ± SEM): 13.6 ± 0.5
  Percent alive both genders (mean% ± SEM): 96.7 ± 1.6%
  Percent live females (mean% ± SEM): 40.7 ± 3.8%
rats
  Maternal health during 10 day dosing period: no treatment related health effects
Kidney and bladder; MEL: pregnant rats, minimal to marked, CYA: 1 pregnant, 2 non-pregnant, mild
  Number of rats with epithelial necrosis in the bladder: Three
Kidney and bladder; kidney, H&E, of 22 treated rats
  Number of rats with tubular dilation and necrosis: 5
[6]; 1000 mg/kg BW/day
  Effect on uric acid serum levels versus control rats: did not appear to have an effect
[6]; 4 rats (2 pregnant and 2 non-pregnant)
  Mean BUN of treated rats with renal crystals: 31 mg/dL
[6]; [9]
  Blood urea nitrogen (mean ± SEM): 17.82 ± 2.33 mg/dL
  Creatinine (mean ± SEM): 0.59 ± 0.07 mg/dL
  Uric acid (mean ± SEM): 5.26 ± 0.27^& mg/dL
[6]; [10]
  Mean BUN of the other treated rats (without crystals): 15 mg/dL
  Mean creatinine of treated rats with crystals: 1.1 mg/dL
  Mean creatinine of treated rats without crystals: 0.5 mg/dL
[6]; [11]
  Blood urea nitrogen (mean ± SEM): 17.45 ± 2.26 mg/dL
  Creatinine (mean ± SEM): 0.59 ± 0.07 mg/dL
  Uric acid (mean ± SEM): 3.37 ± 0.28 mg/dL
[7]; not pregnant rats
  Total feed consumption (g ± SEM): 158.6 ± 8.8 g
  Total water consumption (g ± SEM): 264 ± 21.2 g
[7]; not pregnant rats, 1000 mg/kg BW/day gavage 10 days, brackets indicate negative
  Total bw gain (g ± SEM): 16.0 ± 4.1 g
[7]; pregnant rats
  Total feed consumption (g ± SEM): 220.1 ± 5.4 g
  Total water consumption (g ± SEM): 353.6 ± 17.5 g
[7]; pregnant rats, 1000 mg/kg BW/day gavage GD10-20
  Total bw gain (g ± SEM): 94.2 ± 3.3 g
